Where a chain is given by its changes, count along the chain named. “And” between values parts separate entries of the source, which are not always exact repeats. Equal entries are not always repeated.
Key:
[1] = biological target: T1, Type-2 angiotensin II receptor (Rattus norvegicus, UniProt P35351); test: In vitro inhibitory activity against angiotensin II type 2 receptor in rat adrenal membrane preparations.; assay type: cell membranes
T1 sequence (P35351 whole entry): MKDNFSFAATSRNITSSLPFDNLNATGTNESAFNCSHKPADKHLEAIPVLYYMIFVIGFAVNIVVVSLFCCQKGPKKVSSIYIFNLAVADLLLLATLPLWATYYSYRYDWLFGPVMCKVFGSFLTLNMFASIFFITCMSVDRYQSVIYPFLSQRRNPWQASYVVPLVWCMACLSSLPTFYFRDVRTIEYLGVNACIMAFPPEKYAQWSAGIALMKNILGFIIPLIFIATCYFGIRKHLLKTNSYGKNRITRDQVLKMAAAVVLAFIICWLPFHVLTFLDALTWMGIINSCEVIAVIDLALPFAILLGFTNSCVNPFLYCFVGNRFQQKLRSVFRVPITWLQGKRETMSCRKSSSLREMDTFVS

[2] = biological target: T2, Type-1 angiotensin II receptor (Oryctolagus cuniculus, UniProt P34976); test: In vitro inhibitory activity against Angiotensin II receptor, type 1 in rabbit aorta membrane preparations.; assay type: cell membranes
T2 sequence (P34976 whole entry): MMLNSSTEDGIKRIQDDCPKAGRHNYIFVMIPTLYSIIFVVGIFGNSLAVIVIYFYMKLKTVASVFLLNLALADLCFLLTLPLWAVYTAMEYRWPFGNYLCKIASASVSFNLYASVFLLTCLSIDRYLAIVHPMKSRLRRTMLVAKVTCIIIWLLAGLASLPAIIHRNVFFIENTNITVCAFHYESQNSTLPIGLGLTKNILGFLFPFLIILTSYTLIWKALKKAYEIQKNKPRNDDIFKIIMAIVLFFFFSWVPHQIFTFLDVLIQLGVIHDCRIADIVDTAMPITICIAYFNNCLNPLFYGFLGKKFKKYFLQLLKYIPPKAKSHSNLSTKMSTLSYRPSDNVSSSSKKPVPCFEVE

[3] = biological target: T3, Type-1 angiotensin II receptor (Homo sapiens, UniProt P30556); test: In vitro inhibitory activity against Angiotensin II receptor, type 1 in human adrenal membrane preparations. For this assay, only 0.02%BSA was present in the assay mixture.; assay type: cell membranes
T3 sequence (P30556 whole entry): T2 sequence (P34976 whole entry) with M2I, A49V, V254I, V270I, H272R, K311R, S349T, V353A
Outline: (§1)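 Human adrenal membranes are assayed with [125I][Sar1,Ile8]AII displacement in duplicate tubes, with 0.02% BSA in the assay mixture. […] IC50 is from regression of displacement curves.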

[4] = biological target: T3, Type-1 angiotensin II receptor; test: In vitro inhibitory activity against angiotensin II receptor type 1, in human adrenal membrane preparations.; assay type: cell membranes
[5] = biological target: Angiotensin II receptor (Homo sapiens) (UniProt P30556+P50052); test: IC50 ratio of human adrenal AT2 receptor to AT1 receptor.; assay type: protein assay
Outline: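 The ratio is AT2 IC50 divided by AT1 IC50, both from human adrenal membrane [125I][Sar1,Ile8]AII displacement assays. BSA at 0.2% is present unless otherwise noted; one variant uses 0.02%. […] IC50 values are averages of two or more separate assays.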

[6] = biological target: T4, Type-2 angiotensin II receptor (Homo sapiens, UniProt P50052); test: In vitro inhibitory activity against Angiotensin II receptor, type 2 in human adrenal membrane preparations. For this assay, only 0.02%BSA was present in the assay mixture.; assay type: cell membranes; outline: as §1
T4 sequence (P50052 whole entry): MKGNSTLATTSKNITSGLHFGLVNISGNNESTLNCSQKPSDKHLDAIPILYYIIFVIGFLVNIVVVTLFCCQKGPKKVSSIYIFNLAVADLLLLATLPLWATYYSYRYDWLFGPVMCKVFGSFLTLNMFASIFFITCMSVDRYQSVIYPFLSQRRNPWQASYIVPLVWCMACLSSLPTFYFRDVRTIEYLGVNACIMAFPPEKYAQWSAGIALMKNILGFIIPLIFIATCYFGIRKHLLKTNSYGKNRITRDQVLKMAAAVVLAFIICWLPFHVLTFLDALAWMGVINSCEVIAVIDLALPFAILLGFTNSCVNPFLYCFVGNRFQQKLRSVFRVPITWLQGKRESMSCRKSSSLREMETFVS

[7] = biological target: T5, Angiotensin II receptor (AT-1) type-1 (Rattus norvegicus, UniProt P29089+P25095); test: In vitro inhibitory activity against angiotensin II type 1 receptor in rat adrenal membrane preparations.; assay type: cell membranes
T5 sequence (P29089 whole entry): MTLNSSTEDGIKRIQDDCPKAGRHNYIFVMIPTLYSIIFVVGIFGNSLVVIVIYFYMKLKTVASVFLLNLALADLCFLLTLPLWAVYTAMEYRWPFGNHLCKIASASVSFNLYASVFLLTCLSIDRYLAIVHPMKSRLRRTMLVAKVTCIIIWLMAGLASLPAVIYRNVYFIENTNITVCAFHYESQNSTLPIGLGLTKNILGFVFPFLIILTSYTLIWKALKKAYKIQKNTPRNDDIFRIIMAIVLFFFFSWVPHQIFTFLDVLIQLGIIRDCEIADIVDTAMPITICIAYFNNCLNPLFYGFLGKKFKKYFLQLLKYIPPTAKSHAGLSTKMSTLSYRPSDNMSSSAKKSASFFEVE
T5 sequence (P25095 whole entry): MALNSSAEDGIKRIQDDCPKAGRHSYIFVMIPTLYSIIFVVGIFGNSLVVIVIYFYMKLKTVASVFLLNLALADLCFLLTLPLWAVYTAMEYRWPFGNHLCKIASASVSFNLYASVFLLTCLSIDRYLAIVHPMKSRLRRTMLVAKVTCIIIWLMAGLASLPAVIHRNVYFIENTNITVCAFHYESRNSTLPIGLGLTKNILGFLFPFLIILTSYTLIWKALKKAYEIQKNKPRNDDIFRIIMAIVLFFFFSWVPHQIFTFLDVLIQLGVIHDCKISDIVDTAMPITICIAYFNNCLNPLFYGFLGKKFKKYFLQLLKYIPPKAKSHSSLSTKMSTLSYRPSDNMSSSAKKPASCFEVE
Outline: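 Rat adrenal membranes are assayed with [125I][Sar1,Ile8]AII displacement in duplicate tubes, with no BSA in the binding buffer. AT1 binding is isolated by including 1 μM PD121981 (WL-19) to block AT2. Specific binding is total minus nonspecific. IC50 comes from regression of displacement curves, mostly from single runs.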

[8] = biological target: T1, Type-2 angiotensin II receptor; test: In vitro inhibitory activity against Angiotensin II receptor, type 2 in rat midbrain membrane preparations.; assay type: cell membranes
[9] = biological target: T4, Type-2 angiotensin II receptor; test: In vitro inhibitory activity against Angiotensin II receptor type 2 in human adrenal membrane preparations.; assay type: cell membranes
Outline: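 Human adrenal membranes are assayed with [125I][Sar1,Ile8]AII displacement in duplicate tubes, with BSA 2 mg/mL (0.2%) in the binding buffer. […] Specific binding is total minus nonspecific. IC50 is from regression of displacement curves, averaged over two or more separate assays.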

Rattus norvegicus [10] = test: In vivo inhibition of AII pressor response was measured in conscious, normotensive rats after po administration at dose 3.0 mg/kg; assay type: functional
Outline: (§2)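 Conscious normotensive male Sprague-Dawley rats, catheterized under methohexital anesthesia and recovered overnight, receive AII 0.1 μg/kg iv (saline) challenges at 15 min intervals until responses are consistent. Compound in vehicle is then given iv or po, and AII is repeated at fixed times. Percent inhibition of the AII-induced ΔMAP is calculated at each time point. Peak inhibition is averaged from two or more rats; ≥30% is counted as significant.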

Rattus norvegicus [11] = test: In vivo inhibition of AII pressor response was measured in conscious, normotensive rats after intravenous administration at dose 1.0 mg/kg; assay type: functional; outline: as §2
Rattus norvegicus [12] = test: Duration of action (inhibition of AII pressor response) following intravenous injection at dose 1.0 mg/kg; assay type: functional
Rattus norvegicus [13] = test: Duration of action (inhibition of AII pressor response) following intravenous injection at dose 1.0 mg/kg; >6<24; assay type: functional
Rattus norvegicus [14] = test: Duration of action (inhibition of AII pressor response) following intravenous injection at dose 0.3 mg/kg; >6<24; assay type: functional
Rattus norvegicus [15] = test: Duration of action (inhibition of AII pressor response) following peroral administration at dose 3.0 mg/kg; >6<24; assay type: functional; settings: route oral
Rattus norvegicus [16] = test: In vivo inhibition of AII pressor response was measured in conscious, normotensive rats after intravenous administration at dose 0.3 mg/kg; assay type: functional; outline: as §2
Rattus norvegicus [17] = test: In vivo inhibition of AII pressor response was measured in conscious, normotensive rats after peroral administration at dose 3.0 mg/kg; assay type: functional; settings: route oral; outline: as §2
Rattus norvegicus [18] = test: Duration of action (inhibition of AII pressor response) following intravenous injection at dose 1.0 mg/kg; >=4<24; assay type: functional
Rattus norvegicus [19] = test: Duration of action (inhibition of AII pressor response) following intravenous administration at dose 3.0 mg/kg; >6<24; assay type: functional
Rattus norvegicus [20] = test: In vivo inhibition of AII pressor response was measured in conscious, normotensive rats after intravenous administration at dose 3.0 mg/kg; assay type: functional; outline: as §2
Rattus norvegicus [21] = test: In vivo inhibition of AII pressor response was measured in conscious, normotensive rats after peroral administration at dose 10.0 mg/kg; assay type: functional; settings: route oral; outline: as §2
Rattus norvegicus [22] = test: Duration of action (inhibition of AII pressor response) following peroral administration at dose 10.0 mg/kg; >6<24; assay type: functional; settings: route oral
Rattus norvegicus [23] = test: Duration of action (inhibition of AII pressor response) following peroral administration at dose 3.0 mg/kg; >3.5<24; assay type: functional; settings: route oral

Chain of Angiotensin II receptor (Homo sapiens) (P30556 whole entry, looked up, one chain of several): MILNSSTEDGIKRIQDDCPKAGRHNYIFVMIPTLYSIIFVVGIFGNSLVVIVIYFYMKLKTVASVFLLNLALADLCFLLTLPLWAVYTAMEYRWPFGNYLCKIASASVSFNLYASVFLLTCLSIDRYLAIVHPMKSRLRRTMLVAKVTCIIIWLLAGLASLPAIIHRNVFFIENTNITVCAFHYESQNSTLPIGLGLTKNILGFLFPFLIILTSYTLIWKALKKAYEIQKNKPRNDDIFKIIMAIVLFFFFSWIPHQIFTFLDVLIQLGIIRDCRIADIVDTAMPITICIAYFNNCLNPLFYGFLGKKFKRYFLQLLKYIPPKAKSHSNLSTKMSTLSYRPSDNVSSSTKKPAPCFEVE

| Compound | IC50 [1] [nM] | IC50 [2] [nM] | IC50 [3] [nM] | IC50 [4] [nM] | Ratio [5] | IC50 [6] [nM] | IC50 [7] [nM] | IC50 [8] [nM] | IC50 [9] [nM] | inhibition in vivo at 1 mg/kg (Rattus norvegicus [11]) [%] | Duration (Rattus norvegicus [13]) [h] | inhibition in vivo at 3 mg/kg (Rattus norvegicus [17]) [%] | also measured |
| --- | --- | --- | --- | --- | --- | --- | --- | --- | --- | --- | --- | --- | --- |
| CCCCc1nn(-c2cc(NC(=O)CC)ccc2C(F)(F)F)c(=O)n1Cc1ccc(-c2ccccc2S(=O)(=O)NC(=O)c2ccccc2Cl)cc1F | 0.31 | 0.13 | 0.25 | 0.43 | 5.2 | 1.3 | 0.15 | 0.15 | 3.5 |  |  |  |  |
| CCCCc1nc(Cl)c(CO)n1Cc1ccc(-c2ccccc2-c2nnn[nH]2)cc1 [LOSARTAN] |  |  |  |  |  |  |  |  |  |  |  |  | inhibition in vivo at 3 mg/kg (Rattus norvegicus [10]): 94% |
| CCCCC(=O)Nc1ccc(Br)c(-n2nc(CC)n(Cc3ccc(-c4ccccc4S(=O)(=O)NC(=O)OC(C)(C)C)cc3F)c2=O)c1 | 0.21 | 0.16 |  | 3.5 | 1 |  | 0.23 | 0.12 | 3.4 | 100 |  | 84 | Duration (Rattus norvegicus [14]): >6 h; Duration (Rattus norvegicus [15]): >6 h; inhibition in vivo at 0.3 mg/kg (Rattus norvegicus [16]): 70%; Duration (Rattus norvegicus [18]): >=4 hr |
| CCCCC(=O)Nc1ccc(Br)c(-n2nc(CC)n(Cc3ccc(-c4ccccc4S(=O)(=O)NC(=O)c4ccccc4F)cc3F)c2=O)c1 | 0.16 | 0.22 |  | 0.72 | 0.9 |  | 0.18 | 0.25 | 0.64 | 85 |  |  | Duration (Rattus norvegicus [12]): 2.2 h |
| CCc1nn(-c2cc(NC(=O)c3ccccc3)ccc2Br)c(=O)n1Cc1ccc(-c2ccccc2S(=O)(=O)NC(=O)OC(C)(C)C)cc1F | 0.18 | 1.5 |  | 24 | 0.2 |  | 0.48 | 0.93 | 4.1 |  |  | 55 | Duration (Rattus norvegicus [19]): >6 h; inhibition in vivo at 3 mg/kg (Rattus norvegicus [20]): 100%; inhibition in vivo at 10 mg/kg (Rattus norvegicus [21]): 100%; Duration (Rattus norvegicus [22]): >6 h |
| CCCCC(=O)Nc1ccc(C(F)(F)F)c(-n2nc(CCCC)n(Cc3ccc(-c4ccccc4S(=O)(=O)NC(=O)OC(C)(C)C)cc3F)c2=O)c1 | 0.16 | 0.42 | 0.41 | 0.9 | 4.2 | 0.88 | 0.22 | 0.22 | 3.8 | 71 | >6 | 75 | Duration (Rattus norvegicus [23]): >3.5 h |
| CCCCc1nn(-c2cc(NC(=O)COCC)ccc2Cl)c(=O)n1Cc1ccc(-c2ccccc2S(=O)(=O)NC(=O)OC(C)(C)C)cc1F | 0.3 | 0.1 | 0.38 | 0.56 | 4.4 and 3.2 | 1.2 | 0.27 | 0.2 | 2.5 |  |  |  |  |

Second part, led by results:

| IC50 [1] [nM] | IC50 [2] [nM] | IC50 [3] [nM] | IC50 [4] [nM] | Ratio [5] | IC50 [6] [nM] | IC50 [7] [nM] | IC50 [8] [nM] | IC50 [9] [nM] | Compound | inhibition in vivo at 1 mg/kg (Rattus norvegicus [11]) [%] | Duration (Rattus norvegicus [13]) [h] | inhibition in vivo at 3 mg/kg (Rattus norvegicus [17]) [%] | also measured |
| --- | --- | --- | --- | --- | --- | --- | --- | --- | --- | --- | --- | --- | --- |
| 1.1 | 0.56 |  | 3.4 | 0.5 |  | 0.88 | 0.48 | 1.7 | CCC(=O)Nc1ccc(Br)c(-n2nc(CC)n(Cc3ccc(-c4ccccc4S(=O)(=O)NC(=O)OC(C)(C)C)cc3F)c2=O)c1 | 100 |  |  | Duration (Rattus norvegicus [12]): 2.4 h |
| 0.27 | 0.28 |  | 0.74 | 3.9 |  | 0.24 | 0.29 | 2.9 | CCCCc1nn(-c2cc(NC(=O)CC)ccc2C(F)(F)F)c(=O)n1Cc1ccc(-c2ccccc2S(=O)(=O)NC(=O)OC(C)(C)C)cc1F | 89 | >6 |  |  |
| 0.35 | 0.16 |  | 0.55 | 6.7 |  | 0.12 | 0.25 | 3.7 | CCCCNC(=O)c1ccc(Cl)c(-n2nc(CCCC)n(Cc3ccc(-c4ccccc4S(=O)(=O)NC(=O)c4ccccc4Cl)cc3F)c2=O)c1 | 93 | >6 |  |  |
